According to ChEMBL document CHEMBL1128222, “Novel inhibitors for multidrug resistance: 1,3,5-triazacycloheptanes” (J Med Chem, 1995):
Values belong to the compound of their own block, whether it stands above or below them.

Experiments:
P388/S [1] = experiment: Evaluation of inhibitory activity and cisplatin against drug sensitive P388 cells (P388/S) cells; type: functional, cell-based, Mus musculus; details: p388/s
In short: (§1)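 P388/S or P388/ADR cells at 10^5 cells/mL in RPMI-1640/10% FCS medium. They receive graded adriamycin, mitomycin C or cisplatin, alone or together with 2.5 μM modulator, for 48 h (DMSO final 0.25%). Growth is read by MTT and the antitumor-drug IC50 is reported.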

P388/ADR [2] = experiment: Evaluation of inhibitory activity and cisplatin against multidrug resistant P388 cells (P388/ADR) cells; type: functional, cell-based, Mus musculus; in short: as §1
P388/ADR [3] = experiment: In vitro relative vinblastin uptake into P388/ADR (murine leukemia/multidrug resistant) cells following 10 uM treatment.; type: functional, Mus musculus
In short: (§2)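 10^6 P388/S or P388/ADR cells in 1 mL of 20 mM Hepes-buffered medium, pH 7.4. They are incubated with 4.6 kBq [3H]vinblastine with or without 10 μM compound (DMSO final 1%) at 37 °C for 30 min. Cells are then chilled, pelleted at 2 °C and washed twice in cold PBS. They are solubilized in NaOH and counted. The value is uptake relative to untreated cells.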

Mus musculus [4] = experiment: Evaluation of Survival of mice upon oral administration on days 1-4 and 6-8 at a concentration of 40 mg/kg; type: functional
In short: (§3)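 Female CD2F1 mice, 5 per group, were inoculated i.p. with 1.0 × 10^6 P388/ADR cells on day 0. VBL was given by i.p. injection and/or the test agent orally on days 1-4 and 6-8. Read-out was survival days (average ± SD) and ILS (%) against the untreated group, with P < 0.05 by Student's t-test or a two-sample test with Welch's correction.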

Mus musculus [5] = experiment: Evaluation of ILS percentage of mice upon oral administration on days 1-4 and 6-8 at a concentration of 40 mg/kg; type: functional; in short: as §3
P388/S [6] = experiment: In vitro relative vinblastin uptake into P388/s (murine leukemia) cells following 10 uM treatment.; type: functional, Mus musculus; in short: as §2
P388/S [7] = experiment: Evaluation of inhibitory activity against drug sensitive P388 cells (P388/S) cells; type: functional, cell-based, Mus musculus
In short: (§4)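 P388/S and P388/ADR murine leukemia cells are maintained by weekly intraperitoneal passage in female CDF1 mice. For the assay they are seeded at 10^5 cells/mL in RPMI-1640 with 10% FCS, 20 μM β-mercaptoethanol and 100 μg/mL kanamycin. Vinblastine is given with or without modulator (0–5.0 μM; DMSO final 0.25%) for 48 h. Growth is read by MTT and vinblastine IC50 is reported.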

P388/ADR [8] = experiment: Evaluation of inhibitory activity against multidrug resistant P388 cells (P388/ADR) cells; type: functional, cell-based, Mus musculus; details: p388/adr; in short: as §4
P388/S [9] = experiment: In vitro evaluation for the inhibitory activity against drug sensitive P388 cells (P388/S) cells at a concentration of 5.0 uM; type: functional, cell-based; details: Mus musculus; in short: as §4
P388/S [10] = experiment: Inhibitory activity against drug sensitive P388 cells (P388/S) cells in presence of adriamycin; type: functional, cell-based; details: Mus musculus; in short: as §1
P388/ADR [11] = experiment: Relative increase in inhibitory activity against multidrug resistant P388 cells (P388/ADR) cells at a concentration of 1.0 uM in presence of vinblastine; type: functional, Mus musculus
In short: (§5)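 Same 48 h MTT growth assay in P388/S or P388/ADR cells at 10^5 cells/mL. Vinblastine IC50 is found alone and with modulator at 1.0, 2.5 or 5.0 μM. The value is the relative increase in vinblastine growth-inhibitory effect, taken as the fold change in IC50 from the combined treatment.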

P388/ADR [12] = experiment: In vitro for the inhibitory activity against multidrug resistant P388 cells (P388/ADR) cells at a concentration of 5 uM; type: functional, cell-based; details: Mus musculus; in short: as §4
Mus musculus [13] = experiment: Evaluation of Survival of mice intraperitoneal injection of VBL and/or oral administration on days 1-4 and 6-8 at a concentration of 40 mg/kg in mice; type: functional; in short: as §3
Mus musculus [14] = experiment: Evaluation of Survival of mice upon intraperitoneal injection of VBL and/or oral administration on days 1-4 and 6-8 at a concentration of 20 mg/kg; type: functional; in short: as §3
P388/S [15] = experiment: Relative increase in inhibitory activity against drug sensitive P388 cells (P388/S) cells at a concentration of 2.5 uM in presence of vinblastine; type: functional, Mus musculus; in short: as §5
P388/S [16] = experiment: In vitro evaluation for the inhibitory activity against drug sensitive P388 cells (P388/S) cells at a concentration of 2.5 uM; type: functional, cell-based; details: Mus musculus; in short: as §4
P388/ADR [17] = experiment: Relative increase in inhibitory activity against multidrug resistant P388 cells (P388/ADR) cells at a concentration of 5.0 uM in presence of vinblastine; type: functional, Mus musculus; in short: as §5
P388/S [18] = experiment: Relative increase in inhibitory activity against drug sensitive P388 cells (P388/S) cells at a concentration of 1.0 uM in presence of vinblastine; type: functional, Mus musculus; in short: as §5
P388/S [19] = experiment: Inhibitory activity against drug sensitive P388 cells (P388/S) cells in presence of cisplatin; type: functional, cell-based; details: Mus musculus; in short: as §1
Mus musculus [20] = experiment: Evaluation of ILS percentage of mice upon intraperitoneal injection of VBL / oral administration on days 1-4 and 6-8 at a concentration of 40 mg/kg; type: functional; in short: as §3
P388/ADR [21] = experiment: In vitro for the inhibitory activity against multidrug resistant P388 cells (P388/ADR) cells at a concentration of 2.5 uM; type: functional, cell-based; details: Mus musculus; in short: as §4
P388/ADR [22] = experiment: Relative increase in inhibitory activity against multidrug resistant P388 cells (P388/ADR) cells at a concentration of 2.5 uM in presence of vinblastine; type: functional, Mus musculus; in short: as §5
Mus musculus [23] = experiment: Evaluation of ILS percentage of mice upon intraperitoneal injection of VBL / oral administration on days 1-4 and 6-8 at a concentration of 20 mg/kg; type: functional; in short: as §3
P388/S [24] = experiment: Relative increase in inhibitory activity against drug sensitive P388 cells (P388/S) cells at a concentration of 5.0 uM in presence of vinblastine; type: functional, Mus musculus; in short: as §5
P388/ADR [25] = experiment: In vitro for the inhibitory activity against multidrug resistant P388 cells (P388/ADR) cells at a concentration of 0 uM; type: functional, cell-based; details: Mus musculus; in short: as §4
P388/ADR [26] = experiment: Inhibitory activity against multidrug resistant P388 cells (P388/ADR) cells at a concentration of 2.5 uM in presence of cisplatin; details: Mus musculus
P388/ADR [27] = experiment: In vitro for the inhibitory activity against multidrug resistant P388 cells (P388/ADR) cells at a concentration of 1.0 uM; type: functional, cell-based; details: Mus musculus; in short: as §4
P388/S [28] = experiment: Inhibitory activity against drug sensitive P388 cells (P388/S) cells in presence of mitomycin C; type: functional, cell-based; details: Mus musculus; in short: as §1
P388/ADR [29] = experiment: Inhibitory activity against multidrug resistant P388 cells (P388/ADR) cells at a concentration of 2.5 uM in presence of adriamycin; details: Mus musculus
P388/ADR [30] = experiment: Inhibitory activity against multidrug resistant P388 cells (P388/ADR) cells at a concentration of 2.5 uM in presence of mitomycin C; details: Mus musculus
P388/S [31] = experiment: In vitro evaluation for the inhibitory activity against drug sensitive P388 cells (P388/S) cells at a concentration of 0 uM; type: functional, cell-based; details: Mus musculus; in short: as §4
Mus musculus [32] = experiment: Evaluation of ILS percentage of mice upon intraperitoneal injection of VBL and/or oral administration on days 1-4 and 6-8 at a concentration of 10 mg/kg; type: functional; in short: as §3
Mus musculus [33] = experiment: Evaluation of Survival of mice upon intraperitoneal injection of VBL and/or oral administration on days 1-4 and 6-8 at a concentration of 10 mg/kg; type: functional; in short: as §3
P388/S [34] = experiment: In vitro evaluation for the inhibitory activity against drug sensitive P388 cells (P388/S) cells at a concentration of 1.0 uM; type: functional, cell-based; details: Mus musculus; in short: as §4
Mus musculus [35] = experiment: In vivo evaluation for the inhibitory activity against drug sensitive P388 cells (P388/S) cells bearing mice at a concentration of 0.2 mg/kg
Mus musculus [36] = experiment: Evaluation of Survival of mice upon intraperitoneal injection of VBL at a concentration of 0.2 mg/kg; type: functional; details: ip; in short: as §3
Mus musculus [37] = experiment: Evaluation of ILS percentage of mice upon intraperitoneal injection of VBL at a concentration of 0.2 mg/kg; type: functional; details: ip; in short: as §3
Mus musculus [38] = experiment: In vivo evaluation for the inhibitory activity against drug sensitive P388 cells (P388/S) cells bearing mice at dose 0.2 mg/kg; type: functional
In short: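 Mice were implanted with 1 × 10^6 P388/S cells on day 0 and given VBL by i.p. injection on days 1-4 and 6-8. Survival days (average ± SD) and ILS (%) were compared with the untreated group, with P < 0.05 by Student's t-test or Welch-corrected two-sample test.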

IC50 (P388/S [1]): 72 nM
IC50 (P388/ADR [2]): 51 nM
Compound: 1,5-Bis-(4-chloro-benzyl)-4-methylsulfanyl-1,5,6,7-tetrahydro-[1,3,5]triazepin-2-one; compound with cisplatin

Compound: CSC1=NC(=O)N(Cc2ccc(Cl)cc2)CCN1Cc1ccc(Cl)cc1
Relative uptake (P388/ADR [3]): 6.87
Survival days (Mus musculus [4]): 10
ILS at 40 mg/kg (Mus musculus [5]): 4.2%
Relative uptake (P388/S [6]): 1.28

IC50 (P388/S [7]): 48 nM
IC50 (P388/ADR [8]): 61 nM
Compound: CISPLATIN

Compound: CC[C@]1(O)C[C@H]2CN(CCc3c([nH]c4ccccc34)[C@@](C(=O)OC)(c3cc4c(cc3OC)N(C)[C@H]3[C@@](O)(C(=O)OC)[C@H](OC(C)=O)[C@]5(CC)C=CCN6CC[C@]43[C@@H]65)C2)C1.CSC1=NC(=O)N(Cc2ccc(Cl)cc2)CCN1Cc1ccc(Cl)cc1
IC50 (P388/S [9]): 0.4 nM
IC50 (P388/S [10]): 13 nM
Relative activity (P388/ADR [11]): 3.2
IC50 (P388/ADR [12]): 2.2 nM
Survival days (Mus musculus [13]): 14
Survival days (Mus musculus [14]): 13.2
Relative activity (P388/S [15]): 2.4
IC50 (P388/S [16]): 0.7 nM
Relative activity (P388/ADR [17]): 23
Relative activity (P388/S [18]): 1.9
IC50 (P388/S [19]): 72 nM
ILS at 40 mg/kg (Mus musculus [20]): 45.8%
IC50 (P388/ADR [21]): 6.2 nM
Relative activity (P388/ADR [22]): 11
ILS at 20 mg/kg (Mus musculus [23]): 37.5%
Relative activity (P388/S [24]): 4.3
IC50 (P388/ADR [25]): 70 nM
IC50 (P388/ADR [26]): 51 nM
IC50 (P388/ADR [27]): 23 nM
IC50 (P388/S [28]): 44 nM
IC50 (P388/ADR [29]): 90 nM
IC50 (P388/ADR [30]): 264 nM
IC50 (P388/S [31]): 1.7 nM
ILS at 10 mg/kg (Mus musculus [32]): 20.8%
Survival days (Mus musculus [33]): 11.6
IC50 (P388/S [34]): 0.9 nM

Compound: CC[C@]1(O)C[C@@H]2CN(CCc3c([nH]c4ccccc34)[C@@](C(=O)OC)(c3cc4c(cc3OC)N(C)[C@H]3[C@@](O)(C(=O)OC)[C@H](OC(C)=O)[C@]5(CC)C=CCN6CC[C@]43[C@@H]65)C2)C1 [VINBLASTINE]
Survival days (Mus musculus [35]): 15.5
ILS at 0.2 mg/kg (Mus musculus [36]): 14.6%
ILS at 0.2 mg/kg (Mus musculus [37]): 89%
Survival days (Mus musculus [38]): 15.5
